The test system of assay [1] is DC3F/AD. In words: Increase in adriamycin uptake in modulator-treated cells relative to untreated cells at a concentration of 5 uM. In kind it is functional, Cricetulus griseus. Put shortly: (§1)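 DC-3F/AD or KB-A1 cells (5 × 10⁶/mL) were incubated at 37 °C for 5 h with 50 μM adriamycin plus modulator (2.5–10 μM range). ADR fluorescence of 10 000 cells was read by flow cytometry at 4 °C with 488 nm argon-laser excitation. The value is the increase in mean fluorescence of treated cells over untreated cells.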

Assay [2] relates to DC3F/AD. In words: Increase in adriamycin uptake in modulator-treated cells relative to untreated cells at a concentration of 10 uM. In kind it is functional, Cricetulus griseus. Put shortly: as §1
For assay [3], the system named is KB. Kind of assay: In vitro activity in KB-A1 cell line activity expressed as fold reversion (Ratio of IC50(adriamycin alone) / IC50(adriamycin + modulator) at a concentration of 5 uM. In kind it is functional, Homo sapiens. An outline of the steps:
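Human epidermoid KB-A1 cells (Pgp-overexpressing) were grown in RPMI 1640 with 10% FCS and 10 mM HEPES (pH 7.4). They were exposed for 4 days to adriamycin (nine graded concentrations, in triplicate) with or without 5 μM modulator. IC50 was read by the MTT assay. Fold reversion = IC50(ADR alone)/IC50(ADR + modulator).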

Assay [4] has as its system DC3F/AD. In words: In vitro activity in DC-3F/AD cell line Ratio of IC50(actinomycin D alone) / IC50(actinomycin D + modulator) at a concentration of 10 uM.
The subject of assay [5] is KB. Kind of assay: Increase in adriamycin uptake in modulator-treated cells relative to untreated KB-A1 cells at a concentration of 5 uM. In kind it is functional, Homo sapiens. An outline of the steps: as §1
Assay [6] relates to DC3F/AD. Kind of assay: Percent of cell viability remaining after incubating with a 10 uM concentration. In kind it is functional, Cricetulus griseus. An outline of the steps:
(§2)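 Cells were grown with modulator alone for 4 days under the same conditions as the chemosensitivity assay, and read by MTT. Viability = (absorbance with modulator/absorbance of control cells) × 100. "tox" marks viability below 25%.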

For assay [7], the system named is DC3F/AD. In words: In vitro activity in DC-3F/AD cell line(Ratio of IC50(actinomycin D alone) / IC50(actinomycin D + modulator) at a concentration of 5 uM.
Assay [8] deals with DC3F/AD. Kind of assay: Percent of cell viability remaining after incubating the cells with the modulator alone a concentration of 5 uM. In kind it is functional, Cricetulus griseus. Put shortly:
as §2

The test system of assay [9] is KB. In words: Percent of cell viability remaining after incubating the cells with the modulator alone. In kind it is functional, Homo sapiens. The arrangement: concentration or dose not given beside the values. An outline of the steps:
as §2

Assay [10] has as its system P388. In words: Antitumor activity of vincristine against P388 leukemia cell line in mice at a dose of 100 mg/kg. In kind it is functional, Mus musculus.
Assay [11] has as its system P388. In words: Antitumor activity of vincristine against P388 leukemia cell line in mice at a dose of 50 mg/kg. In kind it is functional, Mus musculus.

Where only a bound is given, the exact number is not on record here.

The values below come from ChEMBL document CHEMBL1126298, “New triazine derivatives as potent modulators of multidrug resistance” (1992).

Consider `C=CCNc1nc(NCC=C)nc(N2CCC(NC3c4ccccc4CCc4ccccc43)CC2)n1`, for which the Increase is given as 34.3 with DC3F/AD [1], 39.7 with DC3F/AD [2] and 34.2 with KB [5]. The values for the Fold reversion with KB [3], with DC3F/AD [4] and in the assay with DC3F/AD [7] were 91, 1626 and 755, respectively. Besides, the Viability with DC3F/AD [6] was determined as 91%; in the assay on DC3F/AD [8] it was 99%; in the assay on KB [9], 74%.
For `C=CCNc1nc(N)nc(N2CCC(NCC3c4ccccc4CCc4ccccc43)CC2)n1`, the Increase is recorded as 6.7 in the assay on DC3F/AD [1], 11 in the assay with DC3F/AD [2] and 16.3 in the assay on KB [5]. Besides, the Fold reversion in the assay with KB [3] was determined as 89; in the assay on DC3F/AD [7] it was 421. For the same molecule, the Viability is 92% in the assay with DC3F/AD [8] and 122% with KB [9].
`C=CCNc1nc(NCC=C)nc(NCC2CCN(CC3c4ccccc4CCc4ccccc43)CC2)n1`: the Increase with DC3F/AD [1] worked out at 19.3; in the assay with DC3F/AD [2] it was 21; with KB [5] it was 9.8. For the same molecule, the results for the Fold reversion in the assay on KB [3], in the assay with DC3F/AD [4] and with DC3F/AD [7] were 12, under 25 and 353, respectively. Also, the figures for the Viability in the assay on DC3F/AD [8] and with KB [9] were 57% and 53%, respectively.
For the molecule `C=CCNc1nc(OC)nc(N2CCC(NCC3c4ccccc4CCc4ccccc43)CC2)n1`, the results for the Increase with DC3F/AD [1], in the assay on DC3F/AD [2] and with KB [5] were 23.9, 28.5 and 40.7, respectively. The Fold reversion in the assay with KB [3] is 138; in the assay on DC3F/AD [4], 1078; with DC3F/AD [7] it was 1092. Also, the Viability in the assay with DC3F/AD [6] was determined as 79%; with DC3F/AD [8], 86%; in the assay on KB [9], 91%.
In the case of `C=CCNc1nc(NCC=C)nc(N2CCC(CNC3c4ccccc4CCc4ccccc43)CC2)n1`, the figures for the Increase with DC3F/AD [1], with DC3F/AD [2] and in the assay on KB [5] were 14, 20.5 and 29.8, respectively. The Fold reversion came to 126 in the assay on KB [3], 544 in the assay on DC3F/AD [4] and 173 with DC3F/AD [7]. The Viability in the assay on DC3F/AD [6] stood at 72%; in the assay on DC3F/AD [8], 96%; in the assay on KB [9] it was 105%.
For the molecule `C=CCNc1nc(NCC=C)nc(N2CCC(NCCC(c3ccc(OC)c(OC)c3)c3ccc(OC)c(OC)c3)CC2)n1`, the Increase in the assay on DC3F/AD [1] is reported as 1.6; in the assay on DC3F/AD [2] it was 2.9. In addition, the Fold reversion in the assay with KB [3] worked out at 6; in the assay on DC3F/AD [4], 12; in the assay with DC3F/AD [7], 12. Besides, the Viability is reported as 114% with DC3F/AD [6], 115% in the assay on DC3F/AD [8] and 100% in the assay on KB [9].
For `C=CCNc1nc(NCC=C)nc(N2CCC(NCC(c3ccc(F)cc3)C3CCCCC3)CC2)n1` (stereo not given), the Increase came to 30.1 in the assay on DC3F/AD [1], 34.6 in the assay with DC3F/AD [2] and 48.1 in the assay with KB [5]. In addition, the Fold reversion is recorded as 142 with KB [3], under 25 with DC3F/AD [4] and 1009 in the assay with DC3F/AD [7]. Besides, the values for the Viability in the assay with DC3F/AD [8] and in the assay on KB [9] were 85% and 71%, respectively.
`C=CCNc1nc(NCC=C)nc(N2CCC(NCC3c4ccccc4Oc4ccccc43)CC2)n1`: the figures for the Increase in the assay on DC3F/AD [1], in the assay on DC3F/AD [2] and in the assay with KB [5] were 19.4, 25.7 and 43.9, respectively. The figures for the Fold reversion in the assay with KB [3], in the assay with DC3F/AD [4] and in the assay on DC3F/AD [7] were 140, 2584 and 844, respectively. Further, the Viability in the assay with DC3F/AD [6] is 85%; in the assay with DC3F/AD [8], 91%; in the assay with KB [9], 106%.
`C=CCNc1nc(NCC=C)nc(N2CCC(NCC3c4ccccc4CSc4ccccc43)CC2)n1` (stereo not given): the Increase in the assay on DC3F/AD [1] worked out at 33.5; with DC3F/AD [2], 32.6; in the assay on KB [5], 57.3. Moreover, the Fold reversion was found to be 393 in the assay on KB [3], 6046 with DC3F/AD [4] and 867 in the assay with DC3F/AD [7]. Also, the Viability came out at 72% in the assay on DC3F/AD [6], 83% in the assay with DC3F/AD [8] and 108% in the assay with KB [9].
As for `C=CCNc1nc(NCC=C)nc(N2CCC(N(C)CC3c4ccccc4CCc4ccccc43)CC2)n1`, the figures for the Increase with DC3F/AD [1], in the assay with DC3F/AD [2] and with KB [5] were 17.8, 21.8 and 25.6, respectively. In addition, the Fold reversion with KB [3] was determined as 118; in the assay with DC3F/AD [4], 3035; in the assay with DC3F/AD [7] it was 834. Besides, the Viability in the assay with DC3F/AD [6] is 69%; with DC3F/AD [8], 70%; in the assay with KB [9], 111%.
Turning to `CN(C)c1nc(N(C)C)nc(N2CCC(NCC3c4ccccc4CCc4ccccc43)CC2)n1`, the Increase with DC3F/AD [1] was found to be 29.4; in the assay on DC3F/AD [2], 30.6; in the assay on KB [5] it was 16.4. The Fold reversion in the assay on KB [3] is listed as 7; in the assay on DC3F/AD [4], 544; in the assay with DC3F/AD [7], 187. Further, the figures for the Viability in the assay with DC3F/AD [6], with DC3F/AD [8] and with KB [9] were 66%, 71% and 28%, respectively.
For the molecule `C=CCNc1nc(NCC=C)nc(N2CCC(NCC3c4ccccc4-c4ccccc43)CC2)n1`, the Increase in the assay on DC3F/AD [1] worked out at 19.6; in the assay on DC3F/AD [2] it was 23.2; in the assay with KB [5] it was 20.6. Besides, the Fold reversion is on record as 57 with KB [3], 589 in the assay on DC3F/AD [4] and 170 in the assay on DC3F/AD [7]. Moreover, the Viability is on record as 75% in the assay on DC3F/AD [6], 78% in the assay on DC3F/AD [8] and 42% with KB [9].
Consider `C=CCNc1nc(NCC=C)nc(N2CCC(NC3CC4c5ccccc5C3c3ccccc34)CC2)n1` (stereo not given), for which the Increase is recorded as 32.9 in the assay on DC3F/AD [1], 35.9 in the assay with DC3F/AD [2] and 43.8 in the assay on KB [5]. Besides, the Fold reversion with KB [3] is recorded as 118; in the assay on DC3F/AD [4], 4264; in the assay on DC3F/AD [7], 1638. Also, the Viability is given as 102% in the assay on DC3F/AD [6], 98% in the assay with DC3F/AD [8] and 133% in the assay with KB [9].
For `C=CCNc1nc(NCC=C)nc(N2CCC(NCC3c4ccccc4CCCc4ccccc43)CC2)n1`, the figures for the Increase in the assay with DC3F/AD [1], with DC3F/AD [2] and in the assay with KB [5] were 22.3, 21.6 and 44.1, respectively. The Fold reversion is on record as 177 in the assay on KB [3], under 25 in the assay with DC3F/AD [4] and 2951 in the assay with DC3F/AD [7]. The T/C in the assay with P388 [10] came out at 186%; with P388 [11] it was 173%. Also, the Viability is reported as 105% in the assay on DC3F/AD [8] and 89% in the assay with KB [9].
Consider `C=CCNc1nc(NCC=C)nc(N2CCC(NCC3c4ccccc4CCc4cc(OC)ccc43)CC2)n1` (stereo not given), for which the figures for the Increase in the assay with DC3F/AD [1] and with KB [5] were 30.8 and 72.6, respectively. Further, the values for the Fold reversion with KB [3], with DC3F/AD [4] and with DC3F/AD [7] were 264, under 25 and 1913, respectively. Further, the Viability is listed as 73% in the assay with DC3F/AD [8] and 83% with KB [9].
As to `C=CCNc1nc(NCC=C)nc(N2CCC(NCC3c4ccccc4NC(=O)c4ccccc43)CC2)n1` (stereo not given), the Increase in the assay with DC3F/AD [1] was 2.2; in the assay with DC3F/AD [2], 41.5; in the assay with KB [5], 48.4. Further, the results for the Fold reversion in the assay with KB [3], in the assay with DC3F/AD [4] and with DC3F/AD [7] were 315, 583 and 2, respectively. The Viability in the assay on DC3F/AD [6] was 100%; in the assay on DC3F/AD [8] it was 106%; in the assay on KB [9], 113%.
`C=CCNc1nc(NCC=C)nc(NCC2CCN(C3c4ccccc4CCc4ccccc43)CC2)n1`: the Increase in the assay on DC3F/AD [1] is 10.1; in the assay on DC3F/AD [2] it was 17.4; in the assay on KB [5] it was 1.9. Moreover, the Fold reversion in the assay on KB [3] was 10; with DC3F/AD [4] it was 46; in the assay with DC3F/AD [7], 10. The Viability in the assay on DC3F/AD [6] is recorded as 49%; in the assay on DC3F/AD [8], 71%; in the assay on KB [9] it was 97%.
In the case of `C=CCNc1nc(NCC=C)nc(NC2CCN(C(c3ccc(F)cc3)c3ccc(F)cc3)CC2)n1`, the Fold reversion is on record as 22 in the assay with KB [3], under 25 in the assay with DC3F/AD [4] and 1654 in the assay with DC3F/AD [7]. Also, the Viability with DC3F/AD [8] was found to be 38%; with KB [9] it was 40%.
As for `C=CCNc1nc(NCC=C)nc(N2CCC(NCC(c3cc(OC)cc(OC)c3)c3ccccc3C)CC2)n1` (stereo not given), the Increase is recorded as 24.7 in the assay on DC3F/AD [1], 26.5 in the assay on DC3F/AD [2] and 41.4 with KB [5]. Moreover, the Fold reversion is 111 in the assay with KB [3], under 25 in the assay with DC3F/AD [4] and 1224 with DC3F/AD [7]. The Viability with DC3F/AD [8] is 80%; in the assay on KB [9], 91%.

A word on the T/C: it is the result in the treated group divided by that in the control group, in per cent.
